Test results as given in ChEMBL document CHEMBL2029285, “Structure-based design of novel class II c-Met inhibitors: 1. Identification of pyrazolone-based derivatives” (J Med Chem, 2012).
Each block holds one compound with its values, some of them ahead of it.

What was measured:
[1] = target: Vascular endothelial growth factor receptor 2 (Homo sapiens, UniProt P35968); experiment: Inhibition of VEGFR2
[2] = target: Insulin-like growth factor 1 receptor (Homo sapiens) (UniProt P08069); experiment: Inhibition of IGF1R
[3] = Clearance in Sprague-Dawley rat at 2 mg/kg, iv; assay type: ADME, organism-based; set-up: dose 2 mg/kg, route intravenous; details: in vivo
Summary of the method: (§1)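 Male Sprague-Dawley rats, 3 animals per study, given 2 mg/kg iv as a solution in DMSO. Clearance, steady-state volume and half-life were derived from plasma pharmacokinetics.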

[4] = Volume of distribution at steady-state in Sprague-Dawley rat at 2 mg/kg, iv; assay type: ADME, organism-based; set-up: dose 2 mg/kg, route intravenous; details: in vivo, read-out: Vdss; summary of the method: as §1
[5] = Elimination half life in Sprague-Dawley rat at 2 mg/kg, iv; assay type: ADME, organism-based; set-up: dose 2 mg/kg, route intravenous; details: in vivo, read-out: beta t1/2 (converted); summary of the method: as §1
[6] = Oral bioavailability in Sprague-Dawley rat at 5 mg/kg; assay type: ADME, organism-based; details: in vivo
Summary of the method: (§2)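 Male Sprague-Dawley rats, 3 animals per study, dosed orally at 5 mg/kg as a suspension in 1% Tween 80, 99% OraPlus.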

[7] = AUC in Sprague-Dawley rat at 5 mg/kg, po; assay type: ADME, organism-based; set-up: dose 5 mg/kg, route oral; details: plasma; summary of the method: as §2
[8] = test system: Mus musculus; experiment: Inhibition of HGF-mediated c-met autophosphorylation in po dosed Balb/c mouse liver compound administered 2 hrs before and measured after 5 mins of HGF stimulation by electrochemiluminescent assay; assay type: functional
Summary of the method: (§3)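 Balb/c mice were gavaged at 10, 30 or 100 mg/kg. At 2 h postdose, human HGF was injected iv and livers were harvested 5 min later. Phospho-c-Met was quantified by electrochemiluminescent assay and compared with vehicle + HGF. Mean ± SD, n = 3. Terminal plasma concentrations were measured.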

[9] = test system: Mus musculus; experiment: Inhibition of HGF-mediated c-met autophosphorylation in Balb/c mouse liver at 10 mg/kg, po administered 2 hrs before and measured after 5 mins of HGF stimulation by electrochemiluminescent assay; assay type: functional; summary of the method: as §3
[10] = target: T1, Hepatocyte growth factor receptor (Homo sapiens, UniProt P08581); experiment: Inhibition of recombinant c-met-mediated gastrin phosphorylation by HTRF assay
[11] = target: T1, Hepatocyte growth factor receptor; experiment: Inhibition of HGF-mediated c-met autophosphorylation in serum-starved human PC3 cells after 1 hr by electrochemiluminescent immunoassay; assay type: cell-based, PC-3

Structure (SMILES): COc1cc2nccc(Oc3ccc(NC(=O)c4c(C)n(C)n(-c5ccccc5)c4=O)cc3F)c2cc1OC
INH [1]: 6.2 nM
INH [2]: 65 nM
clearance [3]: 0.583 mL/min/kg
Vd [4]: 0.242 L/kg
half-life [5]: 276 min
bioavailability [6]: 94%
AUC [7]: 258 µM·h
ED90 [8]: < 30 mg/kg
inhibition [8]: Dose-dependent effect
inhibition in vivo at 10 mg/kg [9]: 85%

Structure (SMILES): COc1cc2nccc(Oc3ccc(NC(=O)N4CCN(c5ccccc5)C4=O)cc3F)c2cc1OC
Ki [10]: 1.7 nM
IC50 [11]: 53 nM

Structure (SMILES): COc1cc2nccc(Oc3ccc(N(C)C(=O)c4c(C)n(C)n(-c5ccccc5)c4=O)cc3F)c2cc1OC
Ki [10]: > 20000 nM
IC50 [11]: > 20000 nM

Now from value to compound:

Ki [10]: 4.8 nM
Structure (SMILES): COc1ccc2c(OCc3nnc4ccc(-c5cc(F)c(F)c(F)c5)cn34)ccnc2c1

Ki [1]: 103 nM
Structure (SMILES): COc1cc2nccc(Oc3ccc(NC(=S)NC(=O)Cc4ccccc4)cc3F)c2cc1OC
